pEC50, pIC50: −log10 of the molar value.

Assay [1] in a line: Inhibition of tubulin in rat A10 cells assessed as induction of cellular microtubule disassembly after 18 hrs by indirect immunofluorescence technique. The format is cell-based. To be noted: A10, 18 h. The gist of the method: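 A-10 cells plated on glass coverslips and treated with compound at varying concentrations for 18 h. After fixation, microtubules immunostained with a β-tubulin antibody (indirect immunofluorescence) and nuclei stained with DAPI. Read by fluorescence microscopy. Percentage of cellular microtubule loss estimated visually across the concentration range.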

Assay [2] in a line: Inhibition of tubulin polymerization by turbidimetry. An outline of the steps: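 Tubulin at 10 µM (1.0 mg/mL). Polymerization followed turbidimetrically at 350 nm in temperature-controlled spectrophotometers.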
For another assay, the system named is MCF7. The experiment in a line: Antiproliferative activity against human MCF7 cells after 24 hrs by SRB assay. The class given is functional, cell-based. To be noted: MCF7, 24 h. An outline of the steps: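 MCF-7 cells are grown for 24 h with or without drug, then for a further 48 h. Total cell protein is measured by sulforhodamine B staining, and the IC₅₀ is derived from it.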
A general note: The SRB assay estimates cell density from bound dye.

For orientation: pEC50 means the negative decadic logarithm of the EC50, by convention in mol/L. In general, pIC50 refers to the negative decadic logarithm of the IC50, by convention in mol/L. On to `COc1ccc(C(=O)/C=C/c2cc(OC)c(OC)c(OC)c2)cc1O`, for which the pEC50 in assay [1] is 4.74. For the same compound, the pIC50 was less than 4.40 in assay [2] and less than 5.60 in the assay with MCF7.
`COc1ccc(/C=C\c2cc(OC)c(OC)c(OC)c2)cc1O` [COMBRETASTATIN A4]: the negative-log EC50 (pEC50) in assay [1] is greater than 7.60. The negative-log IC50 (pIC50) with MCF7 was 7.49.

The record behind these values is ChEMBL document CHEMBL1157725 (Bioorg Med Chem, 2010).
